{"data": "Published values collected from several papers", "CHEK1": "Serine/threonine-protein kinase Chk1 (CHEK1, Homo sapiens, UniProt O14757)", "GLP1R": "Glucagon-like peptide 1 receptor (GLP1R, Homo sapiens, UniProt P43220)", "PPARG": "Peroxisome proliferator-activated receptor gamma (PPARG, Homo sapiens, UniProt P37231)", "note": "Lines come from different studies, so protocols differ. pEC50, pIC50, pKd: −log10 of the molar value."}
{"Compound": "CC(=O)c1cc([N+](=O)[O-])c(Sc2cccc(Cl)c2Cl)s1", "target": "Caspase-3 (CASP3, Homo sapiens, UniProt P42574)", "read-out": "enzyme activity", "action": "inhibitor", "measurement": "pEC50", "value": "< 4.30"}
{"Compound": "COc1cc(Nc2ncc3c(n2)-c2ccc(Cl)cc2C(c2c(F)cccc2OC)=NC3)ccc1C(=O)NCCOCCOCCNC(=O)COc1cccc2c1C(=O)N(C1CCC(=O)NC1=O)C2=O (stereo not shown)", "target": "Ferrochelatase, mitochondrial (FECH, Homo sapiens, UniProt P22830)", "read-out": "binding", "notes": "lysate", "measurement": "pKd", "value": 5.19}
{"Compound": "O=C(O)c1ccc(-c2[nH]nc3c2Cc2cc(CNC4CCC(O)CC4)ccc2-3)o1 (stereo not shown)", "target": "CHEK1", "read-out": "enzyme activity", "action": "inhibitor", "measurement": "pIC50", "value": 5.81}
{"Compound": "CC[C@H](C)[C@H](NC(=O)[C@H](CC(=O)O)NC(=O)[C@H](CO)NC(=O)[C@@H](NC(=O)[C@H](Cc1ccccc1)NC(=O)[C@@H](NC(=O)CNC(=O)[C@H](CC(=O)O)NC(=O)[C@H](C)NC(=O)[C@@H](N)Cc1c[nH]cn1)[C@@H](C)O)[C@@H](C)O)C(=O)N[C@@H](CC(N)=O)C(=O)N[C@@H](CCCCN)C(=O)N[C@H](C(=O)N[C@@H](CC(C)C)C(=O)N[C@@H](CC(=O)O)C(=O)N[C@@H](CC(=O)O)C(=O)N[C@@H](CCSC)C(=O)N[C@@H](C)C(=O)N[C@@H](C)C(=O)N[C@@H](CCCCN)C(=O)N[C@@H](CCC(=O)O)C(=O)N[C@@H](Cc1ccccc1)C(=O)N[C@@H](CC(C)C)C(=O)N[C@@H](CCCCN)C(=O)N[C@@H](Cc1c[nH]c2ccccc12)C(=O)N[C@@H](CC(C)C)C(=O)N[C@H](C(=O)N[C@@H](CC(N)=O)C(=O)N[C@H](C(=O)N[C@@H](CCCCN)C(=O)N[C@H](C(=O)N[C@H](C(=O)N[C@@H](CCC(N)=O)C(=O)O)[C@@H](C)O)C(C)C)[C@@H](C)O)[C@@H](C)CC)[C@@H](C)CC", "target": "GLP1R", "read-out": "reporter gene", "action": "agonist", "method": "luciferase", "measurement": "pEC50", "value": 8.55}
{"Compound": "CCCCc1nc2c(o1)c(N)nc1ccccc12", "target": "Toll-like receptor 8 (TLR8, Homo sapiens, UniProt Q9NR97)", "read-out": "reporter gene", "action": "agonist", "measurement": "pEC50", "value": 4.90}
{"Compound": "CCOC(=O)CCCCCOc1ccc(Cl)cc1NC(=O)Nc1cnc(C#N)cn1", "target": "CHEK1", "read-out": "enzyme activity", "action": "inhibitor", "measurement": "pIC50", "value": 6.42}
{"Compound": "CC[C@H](C)[C@H](NC(=O)[C@H](Cc1ccccc1)NC(=O)[C@H](CCC(=O)O)NC(=O)[C@H](CCCCN)NC(=O)[C@H](C)NC(=O)[C@H](C)NC(=O)[C@H](CCC(N)=O)NC(=O)CNC(=O)[C@H](CCC(=O)O)NC(=O)[C@H](CC(C)C)NC(=O)[C@H](Cc1ccc(O)cc1)NC(=O)[C@H](CO)NC(=O)[C@H](CO)NC(=O)[C@@H](NC(=O)[C@H](CC(=O)O)NC(=O)[C@H](CO)NC(=O)[C@@H](NC(=O)[C@H](Cc1ccccc1)NC(=O)[C@@H](NC(=O)CNC(=O)[C@H](CCC(=O)O)NC(=O)[C@H](C)NC(=O)[C@H](Cc1c[nH]cn1)NC[C@H](C)N)[C@@H](C)O)[C@@H](C)O)C(C)C)C(=O)N[C@@H](C)C(=O)N[C@@H](Cc1c[nH]c2ccccc12)C(=O)N[C@@H](CC(C)C)C(=O)N[C@H](C(=O)N[C@@H](CCCCN)C(=O)NCC(=O)N[C@@H](CCCNC(=N)N)C(N)=O)C(C)C", "target": "GLP1R", "read-out": "reporter gene", "action": "agonist", "method": "luciferase", "measurement": "pEC50", "value": 11.60}
{"Compound": "COc1cc(-c2ccc3c(c2)Nc2ccc(OCCN4CCOCC4)cc2NC3=O)ccc1[N+](=O)[O-]", "target": "CHEK1", "read-out": "enzyme activity", "action": "inhibitor", "measurement": "pIC50", "value": 7.61}
{"Compound": "O=C(CCCCCCC(=O)Nc1ccc([C@H]2O[C@@H](CSc3nc(-c4ccccc4)c(-c4ccccc4)o3)C[C@@H](c3ccc(CO)cc3)O2)cc1)NO", "target": "Histone deacetylase 5 (HDAC5, Homo sapiens, UniProt Q9UQL6)", "read-out": "cell-free assay", "measurement": "pKd", "value": "< 4.52"}
{"Compound": "CC[C@@H](Oc1cccc(CN(CCCOc2ccc(OC)cc2)c2nc3ccccc3o2)c1)C(=O)O", "target": "PPARG", "read-out": "binding", "method": "ITC", "measurement": "pKd", "value": 5.04}
{"Compound": "COc1cc(-c2ccc3c(c2)Nc2ccc(NC(N)=O)cc2NC3=O)ccc1[N+](=O)[O-]", "target": "CHEK1", "read-out": "enzyme activity", "action": "inhibitor", "measurement": "pIC50", "value": 8.19}
{"Compound": "CCCCCCCC/C=C\\CCCCCCCC(=O)O[C@H](CC(=O)[O-])C[N+](C)(C)C", "target": "Pantothenate kinase 3 (PANK3, Homo sapiens, UniProt Q9H999)", "read-out": "enzyme activity", "action": "inhibitor", "method": "radiometric", "measurement": "pEC50", "value": 6.22}
{"Compound": "Oc1ccc(-c2ccc(-c3[nH]nc4c3Cc3cc(O)ccc3-4)cc2)cc1", "target": "CHEK1", "read-out": "enzyme activity", "action": "inhibitor", "measurement": "pIC50", "value": 8.23}
{"Compound": "CCn1cncc1Cn1c(CN2CCC(c3cccc(OCc4ccc(F)cc4F)n3)CC2)nc2ccc(C(=O)O)cc21", "target": "Glucagon-like peptide 1 receptor (GLP1R, Homo sapiens, UniProt P43220, L260F)", "read-out": "cAMP", "action": "agonist", "method": "TR-FRET", "measurement": "pEC50", "value": 10.05}
{"Compound": "CCCCCCCCCCCCCCCCC#CC(=O)O", "target": "DNA topoisomerase 1 (TOP1, Homo sapiens, UniProt P11387)", "read-out": "enzyme activity", "action": "inhibitor", "measurement": "pEC50", "value": 4.69}
{"Compound": "CC1(C)C=Cc2c(ccc3c2OC[C@@H](c2ccc(O)cc2O)C3)O1", "target": "PPARG", "read-out": "binding", "method": "ITC", "measurement": "pKd", "value": 4.84}
